FID counter = compounds displacing fluorescent DNA intercalator, primary screen, artefact control for HCV NS3 helicase inhibitor project, biochemical, FID fluorescence | DNA fluorescent intercalator displacement | inhibition, % at 7.9 µM | 290,000 tested, 0.17% active; in the data active means inhibition above about 37%;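 further: higher means more ethidium bromide displaced from hairpin DNA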
IMP-1 inhibitor = IMP-1 metallo-beta-lactamase inhibitors, primary screen, biochemical, epi-absorbance readout, Pseudomonas aeruginosa enzyme | metallo-beta-lactamase IMP-1 (Pseudomonas aeruginosa) | AID 1556, 2009 | inhibition, % at 5.6 µM | purified IMP-1, nitrocefin hydrolysis, epi-absorbance fluorescence | 290,000 tested, 0.45% active;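 active means inhibition above the mean plus 3 SD of all compounds in the same screening run, cut at about 4.5% in these data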
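system = purified recombinant IMP-1 beta-lactamase | amount = 0.2 nM IMP-1, as dispensed | medium = HEPES buffer pH 7.1 with ZnSO4 and Brij 35 | times = 25 °C, 15 min preincubation, 25 min reaction | detection = plate fluorescence quenching by hydrolysis product, ex 480/em 530 nm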
NALP1 yeast inh = NALP1 inflammasome inhibitors in reconstituted yeast, colorimetric, S. cerevisiae, triplicate retest. S. cerevisiae NALP1/ASC/caspase-1 growth, X-gal OD620, 72 h. inhibition, % at 10 µM. 280,000 tested, 0.61% active. AID 2071, 2009; in the data active means inhibition mostly above about 24%, no sharp cut-off; inactive means mostly below about 32%
UBC9 SUMO inh = inhibitors of in vitro SUMOylation cascade, primary screen, biochemical, HTRF, uHTS; SUMO-conjugating enzyme UBC9 (Homo sapiens), P63279; inhibition, % at 35 µM; 290,000 tested, 0.36% active; HTRF SUMOylation assay, SAE1/SAE2 + UBC9; in the data active means inhibition above about 50%, passing the limit was not always enough
Target sequence (P63279 whole entry, looked up): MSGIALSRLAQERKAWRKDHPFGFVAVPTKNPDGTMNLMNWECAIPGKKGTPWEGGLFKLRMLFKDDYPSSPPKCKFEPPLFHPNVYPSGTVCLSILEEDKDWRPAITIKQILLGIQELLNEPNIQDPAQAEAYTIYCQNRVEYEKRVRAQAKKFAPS
Mot1-301 SUMO = yeast Mot1-301 growth rescue at high temperature, primary screen, SUMOylation pathway inhibitor project, S. cerevisiae, ATP luminescence, 38.5C | S. cerevisiae Mot1-301 growth rescue; percent above DMSO median, 100 means doubled | growth rescue, % at 18.8 µM | 320,000 tested, 1% active | AID 2716, 2010;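 active means every valid replicate shows activation above 250% relative to neutral control wells; inactive means the rest, any valid replicate at or below 250%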
VIM-2 inh = VIM-2 metallo-beta-lactamase inhibitors, primary screen, biochemical, epi-absorbance readout, Pseudomonas aeruginosa enzyme. inhibition, % at 5.6 µM. 290,000 tested, 0.89% active. purified VIM-2, nitrocefin hydrolysis, epi-absorbance fluorescence. AID 1527, 2009;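 active means inhibition above the mean of all tested compounds plus 3 SD, cutoff set per screening run, cut at about 7.5% in these data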;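 further: red hydrolysis product quenches plate fluorescence so inhibitors raise well fluorescence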
Large screens that a line does not name were inactive. Hits are enriched below; roughly 2.9% of the tested compounds scored in any of these assays.

O=C(Nc1cccc(S(=O)(=O)N2CCCC2)c1)c1cccc(OC(F)F)c1	Mot1-301 SUMO 353 (no result: FID counter, IMP-1 inhibitor, NALP1 yeast inh, UBC9 SUMO inh, VIM-2 inh)
CCCCCCC1(C)NC(=S)N(c2ccccc2)N1 (stereo not drawn)	none
Cc1ccc(Cn2cc(-c3ccccc3)nn2)cc1	none
COc1ccc(-c2oc3ncnc(NCCCN4CCOCC4)c3c2-c2ccc(OC)cc2)cc1	none
CCCCNC(=O)CSc1cc(=O)n(C)c2ccccc12	IMP-1 inhibitor 6.1
COc1ccc(-c2cnc3n2CCCCC3)cc1	none (no result: NALP1 yeast inh)
O=C(c1cccc(Br)c1)N1CCN(S(=O)(=O)N2CCOCC2)CC1	Mot1-301 SUMO 333
O=C(NNC(=O)c1ccc(Oc2ccc(C3SCCS3)cc2)o1)c1ccc(Cl)cc1	IMP-1 inhibitor 5.2 (no result: NALP1 yeast inh)
Cc1cnnn1-c1ccc(C(=O)CCl)cc1	none
CCCCCCCCNC1=CC(=O)CC(C)(C)C1	none
CCOC(=O)c1sc2nc[nH]c(=O)c2c1C	IMP-1 inhibitor 5.2
CN1CCN(CC(=O)n2c3c(c4ccccc42)CCCC3)CC1	VIM-2 inh 9.9
Nc1nc(SCC(=O)Nc2ccc([N+](=O)[O-])cc2)[nH]c(=O)c1NC(=O)c1ccc(Br)cc1	NALP1 yeast inh 26.9
CN1CCN(CCNC(=O)c2ccc3nc(-c4ccc(F)cc4)c(-c4ccc(F)cc4)nc3c2)CC1	FID counter 47.5
Cc1ccc(C)c(NC(=O)CN(C)C(=O)c2ccc(Cl)nc2)c1	none
CCn1c(=O)c(CCC(=O)NCC2CCCO2)c(C)c2c(C)nn(-c3ccccc3)c21 (stereo not drawn)	none
CC1CCN(CCCOc2ccc(Cl)cc2Br)CC1	none (no result: Mot1-301 SUMO)
NC(=O)[C@H]1CC2(CC(c3cccc(NC(=O)CC(c4ccccc4)c4ccccc4)c3)=NO2)CN1C(=O)CC(c1ccccc1)c1ccccc1 (stereo partly drawn)	Mot1-301 SUMO 355 (no result: FID counter, IMP-1 inhibitor, VIM-2 inh)
Cc1ccc(S(=O)(=O)c2c(N)n(CCCN(C)C)c3nc4ccccc4nc23)cc1	none
CCn1cc(CNC(=O)CCSc2nc(-c3ccco3)cc(C(F)(F)F)n2)cn1	none
Cc1ccc(NC(=O)c2cccc3c2C(=O)N(C2CCCCC2)C3)c(Cl)c1	none
CNc1ccc(Br)cc(C(=O)/C=C/c2ccc3c(c2)OCO3)c1=O	IMP-1 inhibitor 9.2
O=C(O)CSc1cc(NS(=O)(=O)c2cccc([N+](=O)[O-])c2)c2ccccc2c1O	UBC9 SUMO inh 88 (no result: Mot1-301 SUMO)
COc1ccc(/C=N\NC(=O)COc2ccc(C(C)(C)C)cc2)cc1Cn1nc(C)cc1C	NALP1 yeast inh 38
O=C(CNS(=O)(=O)c1ccc(Br)cc1)NCc1ccncc1	none
CC(C)(C)c1ccc(SCCc2cccnc2)cc1	none
O=C1NCC(c2ccccc2)C1C(=O)N/N=C/c1ccc(Cl)s1 (stereo not drawn)	NALP1 yeast inh 37
CC(OC(=O)c1ccc(-c2ccc(O)cc2)cc1)C(=O)NC1CCCCC1C (stereo not drawn)	Mot1-301 SUMO 749.9 (no result: FID counter, IMP-1 inhibitor, NALP1 yeast inh, UBC9 SUMO inh, VIM-2 inh)
CC1CCCN(CCCOc2ccc(Cl)cc2Br)C1 (stereo not drawn)	NALP1 yeast inh 50, Mot1-301 SUMO 482
COc1ccccc1Oc1c(C)oc2c(CN3CCOCC3)c(O)ccc2c1=O	none
O=C(COC(=O)C1(c2ccccc2F)CCCC1)NC1CCS(=O)(=O)C1 (stereo not drawn)	Mot1-301 SUMO 298
CSc1cccc(NC(=O)c2cc(S(=O)(=O)N3CCCC3)cn2C)c1	none
COCC1CCN(C(=O)c2cc(COc3ccc4c(c3)CCCC4)on2)C1 (stereo not drawn)	NALP1 yeast inh 27
CC(=O)Oc1ccc(-c2cccc(C(=O)OCC(=O)N(C)c3ccccc3)c2)cc1	none
Cc1nn(C)c(C)c1C1C(C#N)=C(N)OC2=C1C(=O)CCC2 (stereo not drawn)	Mot1-301 SUMO 311.2
O=C(c1cccc(Cl)c1)N1CCN(S(=O)(=O)c2ccc(Cl)s2)CC1	none (no result: FID counter, IMP-1 inhibitor, NALP1 yeast inh, UBC9 SUMO inh, VIM-2 inh)
Cc1ccc(OCCC(=O)N2CCN(c3ccc(O)cc3)CC2)cc1	NALP1 yeast inh 38
O=C1c2ccccc2C(=O)C12OC2c1cccc2ccccc12 (stereo not drawn)	UBC9 SUMO inh 95.8
COC(=O)[C@H](C)NC(=O)NCc1ccccc1	none
O=C(C[n+]1ccccc1)Nc1ccc(Oc2ccccc2)cc1	FID counter 37
Cc1cc(OC(C)C(=O)NCCN2CCOCC2)c2c(C)cc(=O)oc2c1 (stereo not drawn)	none
OC(CNCCc1ccc(C(F)(F)F)cc1)COc1cccc2ccccc12 (stereo not drawn)	NALP1 yeast inh 103
CCCCNC(=O)/C(=C/c1ccco1)NC(=O)c1ccco1	none
CN(C)c1cc(-c2ccc(Cl)c(Cl)c2)oc(=O)c1Cl	IMP-1 inhibitor 5.4 (no result: NALP1 yeast inh)
COc1ccc(C(Sc2ccccc2)c2ccccc2)cc1OC (stereo not drawn)	none (no result: FID counter, IMP-1 inhibitor, NALP1 yeast inh, UBC9 SUMO inh, VIM-2 inh)
CCCN(CCC)CCCNC(=S)Nc1ccc2nc(N3CCN(C)CC3)cc(C)c2c1	FID counter 44
COc1ccccc1N1CCN(C(=O)c2ccc3nc(-c4ccco4)c(-c4ccco4)nc3c2)CC1	UBC9 SUMO inh 72.4
COCCNC(=O)CN1CCN(S(=O)(=O)c2ccc3c(c2)CCCC3)CC1	none (no result: FID counter, IMP-1 inhibitor, NALP1 yeast inh, UBC9 SUMO inh, VIM-2 inh)
N#CC1=C(S)N(c2ccccc2)C(c2ccc(-c3cccc(Cl)c3)o2)NC1=O (stereo not drawn)	IMP-1 inhibitor 7.5
CCCCc1cc(=O)oc2cc(C)cc(OCC(=O)NCCN3CCOCC3)c12	none
NC(=O)c1sc2nc(-c3ccco3)ccc2c1N	UBC9 SUMO inh 76, VIM-2 inh 11
CCOc1ccc(C(=O)NNC(=O)CCNC(=O)c2ccc(Br)cc2)cc1OC	none (no result: FID counter, IMP-1 inhibitor, NALP1 yeast inh, UBC9 SUMO inh, VIM-2 inh)
Cc1ccc(S(=O)(=O)NCC(=O)N(CC(=O)NCC2CCCO2)Cc2ccc(Cl)cc2)cc1 (stereo not drawn)	none
CCCn1c(=O)c2ccccc2n2c(SCC(=O)c3ccc(F)cc3)nnc12	NALP1 yeast inh 42 (no result: FID counter, IMP-1 inhibitor, Mot1-301 SUMO, VIM-2 inh)
CC(C)(C)C(=O)NC(=S)Nc1ccc(Cc2ccncc2)cc1	IMP-1 inhibitor 7.7
COc1ccc(CCNC(=O)CNS(=O)(=O)c2ccc(Br)cc2)cc1	none (no result: FID counter, IMP-1 inhibitor, NALP1 yeast inh, UBC9 SUMO inh, VIM-2 inh)
CCc1ccccc1NC(=O)CCS(=O)(=O)c1ccc(OC)cc1	IMP-1 inhibitor 37

Screening data as filed in PubChem.
